Source: PubChem
Only some compounds are listed: those with a hit (about 2.1% of all), similar ones and a draw of the others.
CXCR6 inh: CXCR6 (human) receptor inhibition; inhibition, % at 20 µM; O00574; CHO-K1 PathHunter CXCR6 beta-arrestin, luminescence; hit rate 0.36% among 360,000; AID 602244; in the data active means inhibition above about 34%, passing the limit was not always enough;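 further: antagonist mode with CXCL16 agonist at 10 nM final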
Target sequence (O00574 whole entry, looked up): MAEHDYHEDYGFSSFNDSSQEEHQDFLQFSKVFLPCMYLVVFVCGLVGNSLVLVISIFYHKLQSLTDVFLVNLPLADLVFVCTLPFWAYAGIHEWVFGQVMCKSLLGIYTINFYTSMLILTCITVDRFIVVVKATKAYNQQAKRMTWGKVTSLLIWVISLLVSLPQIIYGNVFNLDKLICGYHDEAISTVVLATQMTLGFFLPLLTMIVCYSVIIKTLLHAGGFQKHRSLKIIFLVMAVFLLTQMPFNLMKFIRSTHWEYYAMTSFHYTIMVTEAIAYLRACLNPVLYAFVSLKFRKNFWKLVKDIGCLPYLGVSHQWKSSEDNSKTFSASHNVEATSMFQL
CCR6 antagonist: antagonists of human CCR6 receptor; P51684; CHO-K1 CCR6 PathHunter beta-arrestin, luminescence, CCL20-stimulated; inhibition, % at 20 µM; hit rate 0.49% among 340,000;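 active means compounds whose inhibition of the agonist-driven luminescence signal at 20 µM reaches about 50%, limit read from the data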;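 further: cells stimulated with CCL20 at 14 nM final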
Target sequence (P51684 whole entry, looked up): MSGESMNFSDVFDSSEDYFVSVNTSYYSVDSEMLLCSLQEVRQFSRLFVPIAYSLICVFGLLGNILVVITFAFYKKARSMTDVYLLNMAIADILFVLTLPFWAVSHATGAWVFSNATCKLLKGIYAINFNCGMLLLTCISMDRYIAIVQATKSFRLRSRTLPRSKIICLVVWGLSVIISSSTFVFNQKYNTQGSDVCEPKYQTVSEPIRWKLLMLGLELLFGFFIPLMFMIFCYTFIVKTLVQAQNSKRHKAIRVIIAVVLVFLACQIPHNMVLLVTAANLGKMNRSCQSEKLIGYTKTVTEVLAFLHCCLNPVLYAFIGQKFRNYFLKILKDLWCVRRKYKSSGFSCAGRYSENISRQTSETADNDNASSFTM
APJ antag: APJ receptor antagonism; P35414; CHO-K1 APJ beta-arrestin complementation, luminescence; inhibition, % at 20 µM; hit rate 0.32% among 330,000; AID 2521;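 active means inhibition above about 40% at 20 µM, limit read from the data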;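 further: cells challenged with 10 nM apelin-13 agonist together with compound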
HTR2A ag: agonists of mouse serotonin 5-HT2A receptor (HTR2A); P35363; activation, % at 7.6 µM; hit rate 0.66% among 360,000; CHO-K1 mHTR2A beta-arrestin complementation, luminescence; percent of 30 µM serotonin response;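 active means activation above a run cutoff, the mean activation of all tested compounds plus 3 SD, cut at about 14% in these data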
APJ ag: activates the human apelin receptor APJ; P35414; CHO-K1 APJ PathHunter beta-arrestin, luminescence; 0% DMSO wells, 100% apelin; activation, % at 20 µM; hit rate 0.11% among 330,000; AID 2520;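 active means activation more than six SD over the plate average, tested at 20 µM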
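Material: engineered CHO-K1 APJ arrestin reporter cells; amount: 1000 CHO-K1 reporter cells seeded per well; incubation: compound stimulation 90 min at 25 °C, detection 60 min; signal: luminescent beta-gal fragment complementation, chemiluminescent substrate; read-out basis: APJ agonist activity; controls: DMSO-only wells as negative, 10 nM Apelin-13 as positive control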
EBI2 antag: antagonists of human EBI2 receptor; P32249; EBI2 beta-arrestin recruitment, luminescence, 7a,25-OHC stimulated; inhibition, % at 5 µM; hit rate 0.81% among 360,000; in the data active means inhibition above about 38%;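 further: enzyme fragment complementation signal reports receptor beta-arrestin coupling in cells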
Of the large screens only hits and unclear results are named; the others gave an inactive call.

C/C(=N\NC(=S)NCc1ccccc1)c1ccc(C(C)(C)C)cc1	CCR6 antagonist 62.5
Cc1ccccc1C(=O)NC(=S)Nc1ccc(Oc2ccc(Cl)cc2)cc1	CCR6 antagonist 52.9
O=C(/C=C/c1ccccc1Cl)N1CCOCC1	none
COC(=O)c1ccc2nc(-c3ccccc3)c(Cc3ccccc3OC)n2c1	none (no result: CCR6 antagonist, APJ antag, APJ ag)
Cc1cc(NCc2ccccn2)n2nc(C)c(-c3ccc(Cl)cc3)c2n1	CCR6 antagonist 51
CC[C@H]1c2[nH]c3ccccc3c2C[C@H]2C(=O)N(c3ccc(F)cc3)C(=O)N21	EBI2 antag 48
Cn1c(=O)cc(OCC(=O)NCCCN2CCN(c3ccccc3F)CC2)c2ccccc21	HTR2A ag 25
Cc1ccc(C(C[N+](=O)[O-])n2nc(C)cc2C)cc1 (stereo unspecified)	none
Cc1cccc(Cn2c(=O)n(Cc3ccco3)c(=O)c3ccccc32)c1	EBI2 antag 60.5
Cc1ccc(NC(=O)CC(=O)Nc2ccc(C)cc2C)c(C)c1	none
COc1ccc2[nH]c3c4c(ccc3c2c1)C(=O)C=CC4=O	CCR6 antagonist 61
O=S(=O)(c1ccc(OCC(O)CN2CCCC2)cc1)N1CCOCC1 (stereo unspecified)	none
Cc1cccc(OCCCCN2CCNCC2)c1	none
O=S(=O)(O)c1cccc2c(N=Nc3ccc(O)c4ncccc34)cccc12	CXCR6 inh 37 (no result: CCR6 antagonist, APJ antag, APJ ag)
COc1ccccc1C(=O)NC(=O)Nc1nc(-c2ccccc2)cc(C(F)(F)F)n1	none
Cc1ccccc1C(=O)NC1CCN(CC(=O)Nc2ccccc2Cl)CC1	none
Cc1ccc(S(=O)(=O)Cc2sc3ccccc3[n+]2C)cc1	none
O=C1Nc2ccccc2/C1=C\C(=O)c1ccccc1	EBI2 antag 61.2
CC(=O)C1=C(O)CC(C)(C)CC1=NCc1nc2ccccc2[nH]1	none
Cc1ccc(OCC(=O)N2CCN(c3ccc([N+](=O)[O-])c(N4CCOCC4)c3)CC2)cc1	EBI2 antag 56.3
Fc1ccccc1N1CCN(CCCNc2ccc3nncn3n2)CC1	HTR2A ag 26
CCN(CC)S(=O)(=O)c1ccc2nnn(O)c2c1	none
Cc1ccccc1C(=O)N1CCN(c2ccc(NC(=S)NC(=O)c3ccco3)cc2)CC1	none
CCOc1ccccc1NC(=O)CSc1nc2ccccc2nc1N1CCOCC1	none
CCCC(=O)NC1=C(Cl)C(=O)c2ccccc2C1=O	CXCR6 inh 99.0, CCR6 antagonist 106.7 (no result: APJ antag, APJ ag)
COc1ccc(N2CCN(C(=O)c3ccc(C)c(NC(=O)C4=C(C)OCCS4)c3)CC2)cc1	none
O=C(O)c1cc(N=Nc2c(O)[nH]c3ccc([N+](=O)[O-])cc23)ccc1Cl	CXCR6 inh 40.0
CCN1C(=O)/C(=C/C=C2\N(CC)c3cc(S(=O)(=O)N(C)C)ccc3N2c2ccccc2)SC1=S	CXCR6 inh 52, CCR6 antagonist 67
CC(=O)Nc1ccc(NC(=O)CSc2nc3ccccc3c(=O)n2CCCN2CCOCC2)cc1	none
COc1cc(/C=C/C(=O)/C=C(O)/C=C/c2ccc(O)c(OC)c2)ccc1O	CCR6 antagonist 54.4
COc1ccc([C@H]2CC(=O)C=C(c3ccc(SC)cc3)C2)cc1OC	none
CCN(CC)S(=O)(=O)c1ccc(S(=O)(=O)N(Cc2ccccn2)Cc2ccco2)cc1	none
CCN(CC)c1ccc(NC2=C(Cl)C(=O)c3ccccc3C2=O)cc1	CCR6 antagonist 57.2 (no result: APJ antag, APJ ag)
CCOC(=O)C1=C(O)/C(=C/c2cn(CC(=O)NCC3CCCO3)c3ccccc23)SC1=Nc1ccc(C)cc1 (stereo unspecified)	EBI2 antag 48.7
Cn1c(C(=O)N2CCN(c3ccc(Cl)cc3)CC2)cc2c(=O)[nH]c3ccccc3c21	EBI2 antag 83
Cn1c(NCC(O)CO)nc2c1c(=O)n(Cc1ccc(Cl)c(Cl)c1)c(=O)n2C (stereo unspecified)	none
COc1ccccc1CNC(=O)COC(=O)c1cc(-c2ccco2)nc2ccccc12	CCR6 antagonist 50
C=CCn1c(SCC(=C)C)nc2c1c(=O)[nH]c(=O)n2C	none
CC1(C)CC(=O)C=C(NNC(=O)c2ccccc2O)C1	none
CCOCCn1c(CN2CCCCC2)nc2c1c(=O)n(C)c(=O)n2C	none
O=[N+]([O-])c1cc(Cl)cc(/C=N\Nc2ccccn2)c1O	CXCR6 inh 78, CCR6 antagonist 74
O=C(Sc1cccc2cccnc12)c1ccc(F)cc1	APJ antag 44 (no result: CXCR6 inh, CCR6 antagonist, HTR2A ag, EBI2 antag)
COc1ccc2[nH]c(C)c(CCNC(=S)Nc3cccc(C)c3C)c2c1	none
C=CCNc1nc(C(=O)OCC)nc2ccccc12	none
O=C(/C=C/c1ccc(S(=O)(=O)N2CCOCC2)cc1)N1CCN(c2ccccc2)CC1	none
CCOc1ccc2nc(NS(=O)(=O)c3ccc(NC(C)=O)cc3)sc2c1	none
CC(C)(C)c1ccc(/C=N/Nc2nncn2N)cc1	none
COc1ccc(S(=O)(=O)N2CCN(CCOc3ccccc3Cl)CC2)cc1OC	none
O=C(NCC(c1ccco1)N1CCCC1)c1cc2cc(Cl)ccc2o1 (stereo unspecified)	none
Cc1ccc(CNc2oc(COc3ccccc3Cl)nc2C#N)cc1	EBI2 antag 47
COc1ccc2c(c1)sc1nc(-c3ccccc3)cn12	EBI2 antag 40.0
O=S(=O)(Nc1cc(Sc2cccc3cccnc23)c(O)c2ccccc12)c1ccc(F)cc1	CCR6 antagonist 65 (no result: CXCR6 inh, APJ antag, HTR2A ag, APJ ag, EBI2 antag)
CC(C)C1Nc2c(O)cc(Cl)c([N+](=O)[O-])c2C2C=CCC21 (stereo unspecified)	CCR6 antagonist 50.1 (no result: APJ antag, APJ ag)
O=C(c1[nH]nc2c1CCc1ccccc1-2)N1CCN(Cc2ccc3c(c2)OCO3)CC1	EBI2 antag 83
Cc1ccc(P(=O)(O)c2ccc(C)cc2)cc1	none
CCOC(=O)CCS(=O)(=O)c1nc(-c2ccccc2)cc(C(F)(F)F)n1	none
CCOC(=O)C1=C(C)N=c2s/c(=C/c3ccco3)c(=O)n2C1c1cccc(OC)c1 (stereo unspecified)	none (no result: CXCR6 inh, HTR2A ag, EBI2 antag)
COc1cc(N=Nc2ccc3ccccc3c2)ccc1O	CCR6 antagonist 50.6
COC1=C(c2ccccc2)C(=O)c2ccccc2C1=O	APJ ag 12.0
CCOC(=O)C1(CC2CCCCO2)CCN(C(=O)Nc2ccccc2SC)CC1 (stereo unspecified)	none
CN(C)C(=S)N=Nc1[nH]c2ccccc2c1O	CCR6 antagonist 63.0 (no result: CXCR6 inh, HTR2A ag, EBI2 antag)
C=CC(=O)N1C/C(=C/c2ccc(F)cc2)C(=O)/C(=C\c2ccc(F)cc2)C1	CXCR6 inh 72, CCR6 antagonist 84, EBI2 antag 53 (no result: APJ antag, APJ ag)
